The source of these data is the M2OR odorant receptor database.

Structures are written as SMILES.

Details in all cases: stereoisomer not certain
The target in one assay is T1, UniProt Q8VGX8.
T1 sequence (whole entry): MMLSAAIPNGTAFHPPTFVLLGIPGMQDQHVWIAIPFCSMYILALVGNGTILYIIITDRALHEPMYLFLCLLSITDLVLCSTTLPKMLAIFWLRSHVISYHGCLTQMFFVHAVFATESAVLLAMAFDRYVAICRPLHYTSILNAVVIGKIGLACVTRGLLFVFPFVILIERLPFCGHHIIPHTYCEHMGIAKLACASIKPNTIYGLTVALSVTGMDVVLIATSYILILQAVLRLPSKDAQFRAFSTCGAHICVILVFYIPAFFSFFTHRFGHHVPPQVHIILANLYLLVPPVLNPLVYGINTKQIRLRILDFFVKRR
In a few lines: (§1)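 Assay methods differ from source to source, frequently being transient luciferase assays in mammalian cell lines. For each receptor–molecule pair, the label responsive (active) applies when the original authors judged the measured signal statistically different from baseline, and non-responsive (inactive) applies otherwise.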

The next assay has as its target T2, UniProt Q8VGY6.
T2 sequence (whole entry): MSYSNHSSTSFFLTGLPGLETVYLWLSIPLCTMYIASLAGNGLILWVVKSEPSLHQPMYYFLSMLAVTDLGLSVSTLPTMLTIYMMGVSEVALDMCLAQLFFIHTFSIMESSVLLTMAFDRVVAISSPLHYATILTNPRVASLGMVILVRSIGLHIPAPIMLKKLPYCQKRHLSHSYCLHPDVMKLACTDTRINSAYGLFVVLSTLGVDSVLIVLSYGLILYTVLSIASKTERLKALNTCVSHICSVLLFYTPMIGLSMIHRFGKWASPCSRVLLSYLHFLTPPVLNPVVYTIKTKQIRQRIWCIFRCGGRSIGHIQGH
In a few lines:
as §1

Another assay has as its target T3, UniProt Q8VGZ2.
T3 sequence (whole entry): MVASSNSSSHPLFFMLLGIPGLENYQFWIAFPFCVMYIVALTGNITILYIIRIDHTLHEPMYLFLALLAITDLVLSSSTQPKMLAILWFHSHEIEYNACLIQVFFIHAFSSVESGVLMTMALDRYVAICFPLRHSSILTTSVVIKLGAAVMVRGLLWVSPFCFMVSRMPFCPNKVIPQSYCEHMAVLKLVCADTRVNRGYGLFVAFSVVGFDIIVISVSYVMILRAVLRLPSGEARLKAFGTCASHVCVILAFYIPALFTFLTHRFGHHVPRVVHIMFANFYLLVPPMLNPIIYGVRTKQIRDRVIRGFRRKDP
Summed up:
as §1

The next assay has as its target T4, UniProt Q8VGZ7.
T4 sequence (whole entry): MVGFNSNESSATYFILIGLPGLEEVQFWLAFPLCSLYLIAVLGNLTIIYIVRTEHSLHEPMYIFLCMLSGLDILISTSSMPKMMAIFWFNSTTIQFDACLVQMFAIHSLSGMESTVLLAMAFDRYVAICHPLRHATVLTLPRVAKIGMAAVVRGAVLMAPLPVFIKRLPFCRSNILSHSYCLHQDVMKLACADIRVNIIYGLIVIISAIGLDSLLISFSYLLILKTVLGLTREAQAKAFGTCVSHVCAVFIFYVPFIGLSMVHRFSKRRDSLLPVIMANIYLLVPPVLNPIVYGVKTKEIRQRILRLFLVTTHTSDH
In a few lines: as §1

The target in another assay is T5, UniProt Q8VH10.
T5 sequence (whole entry): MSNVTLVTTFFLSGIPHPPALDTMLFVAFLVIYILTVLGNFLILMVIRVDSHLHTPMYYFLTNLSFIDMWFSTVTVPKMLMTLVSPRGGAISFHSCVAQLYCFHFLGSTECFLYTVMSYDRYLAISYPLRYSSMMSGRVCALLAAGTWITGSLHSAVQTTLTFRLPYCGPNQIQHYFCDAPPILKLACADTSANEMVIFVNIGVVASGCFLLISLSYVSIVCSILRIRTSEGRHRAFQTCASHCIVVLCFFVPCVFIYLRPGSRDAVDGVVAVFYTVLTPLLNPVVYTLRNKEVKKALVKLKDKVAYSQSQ
Summed up: as §1

A further assay deals with T6, UniProt Q8VH16.
T6 sequence (whole entry): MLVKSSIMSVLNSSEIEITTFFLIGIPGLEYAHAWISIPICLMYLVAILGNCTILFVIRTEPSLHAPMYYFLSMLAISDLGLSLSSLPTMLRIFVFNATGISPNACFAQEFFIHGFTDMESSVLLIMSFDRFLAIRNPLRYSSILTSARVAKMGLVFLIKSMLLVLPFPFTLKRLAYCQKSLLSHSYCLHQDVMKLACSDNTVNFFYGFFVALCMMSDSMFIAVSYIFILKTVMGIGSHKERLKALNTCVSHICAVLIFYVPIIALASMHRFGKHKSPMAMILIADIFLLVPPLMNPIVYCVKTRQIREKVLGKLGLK
Summed up:
as §1

The target in a further assay is T7, UniProt Q8VH20.
T7 sequence (whole entry): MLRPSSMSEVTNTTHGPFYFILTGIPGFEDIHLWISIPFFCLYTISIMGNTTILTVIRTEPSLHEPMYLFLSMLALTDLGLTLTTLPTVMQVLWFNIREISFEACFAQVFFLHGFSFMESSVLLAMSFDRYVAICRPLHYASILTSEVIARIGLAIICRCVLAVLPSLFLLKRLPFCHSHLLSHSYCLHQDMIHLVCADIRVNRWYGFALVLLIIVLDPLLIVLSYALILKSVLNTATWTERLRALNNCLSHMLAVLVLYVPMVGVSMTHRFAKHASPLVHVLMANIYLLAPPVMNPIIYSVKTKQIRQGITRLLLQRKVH
Summed up:
as §1

In a further assay the target is T8, UniProt Q8VH21.
T8 sequence (whole entry): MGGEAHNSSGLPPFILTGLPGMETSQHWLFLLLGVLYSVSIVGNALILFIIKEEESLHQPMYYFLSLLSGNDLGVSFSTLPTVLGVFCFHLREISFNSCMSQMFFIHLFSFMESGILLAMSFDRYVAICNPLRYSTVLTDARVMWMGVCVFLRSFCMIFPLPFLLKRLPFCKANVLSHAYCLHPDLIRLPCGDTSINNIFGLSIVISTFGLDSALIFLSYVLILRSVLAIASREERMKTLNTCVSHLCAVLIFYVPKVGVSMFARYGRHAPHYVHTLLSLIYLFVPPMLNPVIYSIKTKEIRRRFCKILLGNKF
In a few lines:
as §1

The next assay concerns the target T9, UniProt Q8VH18.
T9 sequence (whole entry): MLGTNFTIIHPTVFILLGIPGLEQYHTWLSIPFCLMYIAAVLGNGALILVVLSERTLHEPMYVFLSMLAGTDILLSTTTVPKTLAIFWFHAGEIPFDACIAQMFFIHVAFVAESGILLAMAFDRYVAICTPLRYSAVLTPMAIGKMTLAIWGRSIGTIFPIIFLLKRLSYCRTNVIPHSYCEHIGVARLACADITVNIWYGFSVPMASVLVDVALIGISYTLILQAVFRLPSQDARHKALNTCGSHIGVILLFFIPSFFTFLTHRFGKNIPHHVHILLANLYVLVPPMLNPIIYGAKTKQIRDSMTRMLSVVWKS
In a few lines:
as §1

For `CCCCC(C)=O`, the “odorant receptor agonist call” value with UniProt Q8VGX8, in the assay with UniProt Q8VGY6, in the assay with UniProt Q8VGZ2, with UniProt Q8VGZ7, in the assay with UniProt Q8VH10 and with UniProt Q8VH16 was “inactive” each time. The “odorant receptor agonist call” value with UniProt Q8VH20 and with UniProt Q8VH21 was “inactive” in each case.
For `O=C1CCOc2ccccc21`, the “odorant receptor agonist call” value in the assay with UniProt Q8VGX8, with UniProt Q8VGY6, in the assay with UniProt Q8VGZ2, with UniProt Q8VGZ7, with UniProt Q8VH10 and with UniProt Q8VH16 was “inactive” in each case. The “odorant receptor agonist call” value with UniProt Q8VH20 and in the assay with UniProt Q8VH21 was “inactive” each time.
`CCCCCC(=O)CC`: the “odorant receptor agonist call” value with UniProt Q8VGX8, with UniProt Q8VGY6, with UniProt Q8VGZ2, with UniProt Q8VGZ7, with UniProt Q8VH10 and with UniProt Q8VH16 was “inactive” each time. Moreover, the “odorant receptor agonist call” value in the assay with UniProt Q8VH20 and with UniProt Q8VH21 was “inactive” in each case.
For the compound `CCC(=O)O`, the “odorant receptor agonist call” value in the assay with UniProt Q8VGX8, with UniProt Q8VGY6, with UniProt Q8VGZ2, in the assay with UniProt Q8VGZ7, with UniProt Q8VH10 and in the assay with UniProt Q8VH16 was “inactive” in each case. Besides, the “odorant receptor agonist call” value with UniProt Q8VH20 and with UniProt Q8VH21 was “inactive” each time.
For the compound `CCCCCCCC(C)=O`, the “odorant receptor agonist call” value in the assay with UniProt Q8VGX8, in the assay with UniProt Q8VGY6, with UniProt Q8VGZ2, with UniProt Q8VGZ7, with UniProt Q8VH10 and with UniProt Q8VH16 was “inactive” in each case. Moreover, the “odorant receptor agonist call” value with UniProt Q8VH20 and with UniProt Q8VH21 was “inactive” in each case.
In the case of `CCCCCCCCCCO`, the “odorant receptor agonist call” value in the assay with UniProt Q8VGX8, with UniProt Q8VGY6, with UniProt Q8VGZ2, with UniProt Q8VGZ7, in the assay with UniProt Q8VH10 and with UniProt Q8VH16 was “inactive” throughout. Moreover, the “odorant receptor agonist call” value in the assay with UniProt Q8VH20 and in the assay with UniProt Q8VH21 was “inactive” in each case.
`CCCCCC1=C(C)CCC1=O`: the “odorant receptor agonist call” value with UniProt Q8VGX8, in the assay with UniProt Q8VGY6, with UniProt Q8VGZ2, in the assay with UniProt Q8VGZ7, in the assay with UniProt Q8VH10 and with UniProt Q8VH16 was “inactive” in each case. Besides, the “odorant receptor agonist call” value with UniProt Q8VH20 and with UniProt Q8VH21 was “inactive” in each case.
As to `O=C1Cc2ccccc2O1`, the “odorant receptor agonist call” value with UniProt Q8VGX8, with UniProt Q8VGY6, with UniProt Q8VGZ2, with UniProt Q8VGZ7, in the assay with UniProt Q8VH10 and in the assay with UniProt Q8VH16 was “inactive” each time. The “odorant receptor agonist call” value with UniProt Q8VH20 and with UniProt Q8VH21 was “inactive” throughout.
As for `CCCCCCCO`, the “odorant receptor agonist call” value in the assay with UniProt Q8VGX8, in the assay with UniProt Q8VGY6, with UniProt Q8VGZ2, in the assay with UniProt Q8VGZ7, with UniProt Q8VH10 and with UniProt Q8VH16 was “inactive” throughout. Further, the “odorant receptor agonist call” value with UniProt Q8VH18, in the assay with UniProt Q8VH20 and in the assay with UniProt Q8VH21 was “inactive” each time.
In the case of `CCCCC(=O)CC`, the “odorant receptor agonist call” value with UniProt Q8VGX8, with UniProt Q8VGY6, with UniProt Q8VGZ2, with UniProt Q8VGZ7, in the assay with UniProt Q8VH10 and with UniProt Q8VH16 was “inactive” each time. In addition, the “odorant receptor agonist call” value in the assay with UniProt Q8VH20 and in the assay with UniProt Q8VH21 was “inactive” in each case.
Turning to `CCCCC(=O)O`, the “odorant receptor agonist call” value in the assay with UniProt Q8VGX8, with UniProt Q8VGY6, in the assay with UniProt Q8VGZ2, with UniProt Q8VGZ7, with UniProt Q8VH10 and in the assay with UniProt Q8VH16 was “inactive” each time. The “odorant receptor agonist call” value in the assay with UniProt Q8VH20 was “inactive”. The “odorant receptor agonist call” value with UniProt Q8VH21 is “active”.
